Source: PubChem BioAssay (several laboratories)
TAG inh: inhibitors of triacylglycerol accumulation; H9c2 cells, Nile Red lipid (TAG) fluorescence; cells loaded with 200 µM oleic acid; inhibition, % at 12.5 µM; hit rate 0.66% among 230,000;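 active means pattern-corrected inhibition of lipid staining of at least 50% with the nuclear-stain viability signal not falling by more than 50%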;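 further: 0% = DMSO wells and 100% = triacsin C control wells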
iPSC survival up: hiPSC single-cell survival enhancement; ATPlite luminescence; 100% = ROCK inhibitor wells, 0% = DMSO; survival enhancement, % at 20 µM; hit rate 0.044% among 360,000; in the data active means survival enhancement above about 18%;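 further: cells exposed to compounds for 16 hours before the ATP read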
NR1D1 modulator: modulates human Rev-erb alpha binding to DNA | activity, % at 10 µM | Rev-erbα–FITC-DNA binding, fluorescence polarization, 90 min | AID 1259318 | hit rate 0.79% among 370,000 | P20393;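 active means activity above about 14%, limit read from the data; passing the limit was not always enough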;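 further: 0% = DMSO wells with 35 nM protein and 100% = DMSO wells with 750 nM protein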
Target sequence (P20393 whole entry, looked up): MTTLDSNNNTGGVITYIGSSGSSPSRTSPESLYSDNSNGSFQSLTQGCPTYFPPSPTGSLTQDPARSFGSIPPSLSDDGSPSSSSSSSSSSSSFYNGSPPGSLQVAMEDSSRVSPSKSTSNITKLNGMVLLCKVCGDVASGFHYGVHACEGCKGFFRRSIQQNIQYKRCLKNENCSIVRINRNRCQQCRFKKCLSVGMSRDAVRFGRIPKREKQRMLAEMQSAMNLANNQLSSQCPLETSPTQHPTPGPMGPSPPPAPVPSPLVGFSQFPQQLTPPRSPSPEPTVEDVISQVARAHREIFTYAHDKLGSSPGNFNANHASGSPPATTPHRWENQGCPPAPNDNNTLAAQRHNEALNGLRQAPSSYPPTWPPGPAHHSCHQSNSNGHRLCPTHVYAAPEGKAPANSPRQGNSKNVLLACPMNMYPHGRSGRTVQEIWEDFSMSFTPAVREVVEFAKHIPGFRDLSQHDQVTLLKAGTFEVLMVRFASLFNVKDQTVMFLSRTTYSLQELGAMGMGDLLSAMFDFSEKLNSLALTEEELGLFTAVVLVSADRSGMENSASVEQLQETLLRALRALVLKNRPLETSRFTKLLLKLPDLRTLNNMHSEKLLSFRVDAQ
T cruzi repl: blocks replication of Trypanosoma cruzi; inhibition, % (no concentration beside the values); T. cruzi beta-gal in NIH3T3, luminescence, 90 h; hit rate 1.4% among 300,000; AID 1885;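 active means mean inhibition across valid replicates above about 55%, limit read from the data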;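 further: signal also drops with host cell toxicity which is not excluded here; 0% = plate median of DMSO wells and 100% = zero luminescence signal; higher percent means less beta-gal luminescence so fewer parasites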
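System: mouse NIH/3T3 fibroblasts infected with β-gal-expressing T. cruzi Tulahuen C4 / Input: NIH/3T3 cells, 5,000 per well / Buffer or medium: Low-serum DMEM with 2% FBS / Probe or stimulus: 5000 reporter trypomastigotes per well / Schedule: ≥90 h infection period, 3 h prior cell attachment / Measured by: GalScreen luminescence, 60 min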
PG9 binder: small molecules binding HIV-1 gp120 antibody PG9; TR-FRET gp120-PG9 antibody binding; inhibition, % at 6.7 µM; hit rate 0.43% among 360,000; in the data active means inhibition above about 8.5%
MIN6 prolif: MIN6 beta-cell proliferation induction; proliferation, % at 10 µM; AID 2380; MIN6 cells proliferation, ATPlite luminescence, 48 h; cells starved in 0.2% serum; 100% = growth in 10% serum; hit rate 0.29% among 330,000;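 active means compounds whose signal lies at least 3.5 SD above the mean of all wells on their plate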;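 further: 0% = DMSO-treated cells in low-serum medium and 100% = 10% serum control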
PG9 binder conf: confirmation of small molecules binding HIV-1 gp120 antibody PG9; shares compounds with PG9 binder; TR-FRET PG9 antibody binding, biochemical; inhibition, % at 6.7 µM; hit rate 90% among 1,500; in the data active means inhibition above about 9%
PGV04 counter: counter-screen for PG9 binders: binding control antibody PGV04. inhibition, % at 6.7 µM. shares compounds with PG9 binder. hit rate 95% among 1,500. TR-FRET PGV04 antibody-gp120 binding, biochemical; in the data active means inhibition above about 9.5%
TAG conf: confirmation of triacylglycerol accumulation inhibitors | shares compounds with TAG inh | H9c2 lipid accumulation, Nile Red fluorescence; cells loaded with 200 µM oleic acid | inhibition, % at 12.5 µM | hit rate 71% among 990;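 active means mean inhibition across replicates of 40% or more; inactive means mean inhibition below 40%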;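 further: plate controls were DMSO only wells for no effect and Triacsin C treated wells for full effect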
NR1D1 mod conf: confirmation of modulators of human Rev-erb alpha DNA binding. shares compounds with NR1D1 modulator. Rev-erb alpha FITC-DNA binding, fluorescence polarization, 90 min. activation, % at 25 µM. hit rate 61% among 3,000;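 active means activation at or above a set limit, or at least 3 SD above the negative control mean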;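 further: 0% = 35 nM protein with DMSO and 100% = 750 nM protein high control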
RORg counter: affects RORgamma DNA binding in a Rev-erb alpha counter-screen; IC50, µM; purified RORgamma protein-FITC-DNA binding, fluorescence polarization; shares compounds with NR1D1 modulator; hit rate 8% among 910; AID 1259320;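 active means Compounds whose fitted half-maximal concentration for disrupting protein-DNA binding is below 10 micromolar; the record names Rev-erb in its text, so the target is in doubt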
* = called active by the depositor. Shown are actives, neighbours in structure and some others; about 2.9% of the full set was active somewhere.

What do the screens show for `COc1ccc(CN(CC(=O)NC2CCCC2)C(=O)c2onc(C(N)=O)c2N)cc1`?
iPSC survival up: 1.4; NR1D1 modulator: 2.7; T cruzi repl: 8.1; PG9 binder: 0.8; MIN6 prolif: 0.0

Results for O=C(CSc1ncnc2c1oc1ccccc12)NCc1ccc(F)cc1 ?
TAG inh: -14.2; iPSC survival up: -0.3; NR1D1 modulator: 395.1*; T cruzi repl: 3.7; PG9 binder: 51.1*; MIN6 prolif: 0.9; PG9 binder conf: 25.1*; PGV04 counter: 74.0*; NR1D1 mod conf: 434.4*; RORg counter: inactive

What do the screens show for `COc1cccc(NC(=O)CSc2nc3ncc(Br)cc3[nH]2)c1`?
iPSC survival up: 1.1; NR1D1 modulator: 104.1*; T cruzi repl: -8.9; PG9 binder: 22.2*; MIN6 prolif: -1.4; PG9 binder conf: 6.9; PGV04 counter: 10.8*; NR1D1 mod conf: 100.8*; RORg counter: inactive

Results for COc1ccc(C)c2sc(=NC(=O)c3ccccc3)n(C)c12 ?
TAG inh: -9.8; iPSC survival up: -1.6; NR1D1 modulator: 58.4*; T cruzi repl: 8.9; PG9 binder: 12.0*; MIN6 prolif: -2.8; PG9 binder conf: 7.8; PGV04 counter: 10.3*; NR1D1 mod conf: 2.3

How did C=CCNC(=O)c1ccc(Cn2c(=S)[nH]c3cc4c(cc3c2=O)OCO4)cc1 do in these assays?
TAG inh: 15.7; iPSC survival up: 1.3; NR1D1 modulator: 58.4*; T cruzi repl: 1.6; PG9 binder: 23.4*; MIN6 prolif: -2.5; PG9 binder conf: 15.6*; PGV04 counter: 31.4*; NR1D1 mod conf: 64.3*; RORg counter: inactive

What do the screens show for `O=C(CSc1ncnc2c1oc1ccccc12)c1cccs1`?
TAG inh: -19.6; iPSC survival up: -2.3; NR1D1 modulator: 73.3*; T cruzi repl: 7.1; PG9 binder: 29.2*; MIN6 prolif: -4.4; PG9 binder conf: 29.5*; PGV04 counter: 52.2*; NR1D1 mod conf: 66.5*; RORg counter: >40

Results for COC(=O)c1ccc(CN2CCCC(CNC(=O)Cc3ccc(OC)cc3)C2)cc1 (stereo unspecified) ?
iPSC survival up: 3.0; NR1D1 modulator: 0.3; T cruzi repl: 39.7; PG9 binder: 0.8; MIN6 prolif: -2.7

How did C/C(=N\Nc1ccccc1[N+](=O)[O-])c1ccccc1O do in these assays?
TAG inh: 11.8; iPSC survival up: -0.6; NR1D1 modulator: 1.9; T cruzi repl: 0.5; PG9 binder: -2.0; MIN6 prolif: -1.1

What do the screens show for `CC(C)Nc1nc(-c2ccncc2)nc(-c2ccccc2)c1C#N`?
iPSC survival up: -0.4; NR1D1 modulator: 40.1*; T cruzi repl: 23.4; PG9 binder: 9.1*; MIN6 prolif: 2.1; PG9 binder conf: 43.1*; PGV04 counter: 60.8*; NR1D1 mod conf: 14.1

What do the screens show for `COc1cc2c(cc1OC)C(C1C(=O)CC(C)(C)CC1=O)N(C(=O)CCl)CC2` (stereo unspecified)?
TAG inh: 17.3; iPSC survival up: 1.3; NR1D1 modulator: 2.0; T cruzi repl: -13.4; PG9 binder: -3.5; MIN6 prolif: -3.1

What do the screens show for `COc1ccc(OCC(O)CNC2CCCC2)cc1` (stereo unspecified)?
iPSC survival up: 0.0; NR1D1 modulator: -2.8; T cruzi repl: -1.2; PG9 binder: -1.4; MIN6 prolif: 0.8

What do the screens show for `CC(CC(=O)Nc1ccc2c(c1)c(=O)n(C)n2-c1ccc2ccccc2c1)C(F)(F)F` (stereo unspecified)?
TAG inh: 54.6*; iPSC survival up: -0.8; NR1D1 modulator: 20.5*; PG9 binder: 24.2*; PG9 binder conf: 17.3*; PGV04 counter: 24.3*; TAG conf: 44.1*; NR1D1 mod conf: 22.1*

What do the screens show for `COc1ccc(-c2nc(NC(=O)c3ccc(OCC(=O)Nc4ccc(F)cc4)c(OC)c3)sc2C)cc1`?
iPSC survival up: 0.0; NR1D1 modulator: 180.4*; T cruzi repl: -7.1; PG9 binder: 80.5*; MIN6 prolif: -5.4; PG9 binder conf: 69.2*; PGV04 counter: 82.0*; NR1D1 mod conf: 153.8*; RORg counter: inactive

What do the screens show for `Cc1ccc(OCC(=O)OCC(=O)N2c3ccccc3CC2C)cc1C` (stereo unspecified)?
TAG inh: -4.9; iPSC survival up: 0.4; NR1D1 modulator: -6.6; PG9 binder: 0.5; MIN6 prolif: 0.2

What do the screens show for `Cc1ccc(C(=O)CNc2ccc(Cl)cc2)cc1`?
TAG inh: -13.3; iPSC survival up: -0.9; NR1D1 modulator: 3.2; T cruzi repl: -44.6; PG9 binder: -0.7; MIN6 prolif: 0.1

How did O=C(c1ccc(Cl)cc1)c1cc([N+](=O)[O-])ccc1N1CCOCC1 do in these assays?
TAG inh: 35.0; iPSC survival up: 0.0; NR1D1 modulator: -2.6; T cruzi repl: 13.1; PG9 binder: -0.9; MIN6 prolif: -4.2

Results for CCc1nc(SCC(=O)Nc2ccc3c(c2)OCCO3)c2oc3ccccc3c2n1 ?
TAG inh: 2.4; iPSC survival up: -0.5; NR1D1 modulator: 172.3*; T cruzi repl: 16.3; PG9 binder: 50.5*; MIN6 prolif: -3.3; PG9 binder conf: 67.6*; PGV04 counter: 83.5*; NR1D1 mod conf: 168.5*; RORg counter: inactive

Results for O=C(CSc1nnc(NC(=O)c2ccc(F)cc2)s1)NC1CC1 ?
iPSC survival up: -0.7; NR1D1 modulator: 6.4; T cruzi repl: -5.5; PG9 binder: -0.8; MIN6 prolif: -2.1

What do the screens show for `Cc1cc(OCC(=O)Nc2cccnc2)c2c(C)c(C)c(=O)oc2c1`?
iPSC survival up: 1.1; NR1D1 modulator: 19.1*; T cruzi repl: -15.5; PG9 binder: 15.0*; MIN6 prolif: -2.4; PG9 binder conf: 14.0*; PGV04 counter: 16.3*; NR1D1 mod conf: -0.4

What do the screens show for `COC(=O)c1ccc(/C=C2/SC(=S)N(CCCC(=O)Nc3ccccn3)C2=O)cc1`?
iPSC survival up: -1.3; NR1D1 modulator: -3.5; T cruzi repl: 11.0; PG9 binder: -1.7; MIN6 prolif: 0.0
